Measurements as given in article PMC3645320 (Biochimica et biophysica acta, 2011).
Read-outs that look alike come from different tables or passages of the source.

Tests used:
[1] = molecular target: T1, E217A human recombinant thrombin (Homo sapiens, UniProt P00734, E592A); test: HPLC-based kinetic assay of FXIII; type: biochemical; settings: E217A thrombin relative to WT thrombin
Outline: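 Recombinant human E217A thrombin (over 90% active by hirudin titration) at 33.6 or 78.4 nM depending on peptide, acting on acetylated/amidated FXIII (28–41) segment peptides at 100–3000 μM. Conditions: 50 mM H3PO4, 100 mM NaCl, 0.1% PEG, pH 7.4, 25 °C. Timed aliquots quenched in 12.5% H3PO4. FXIII (28–37) product measured by RP-HPLC against a calibration curve.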

[2] = molecular target: W60dA human recombinant thrombin (Homo sapiens, UniProt P00734, W413A); test: HPLC-based kinetic assay of FXIII; type: biochemical; settings: W60dA thrombin relative to WT thrombin
[3] = molecular target: T2, W215A human recombinant thrombin (Homo sapiens, UniProt P00734, W590A); test: HPLC-based kinetic assay of FXIII; type: biochemical; settings: W215A thrombin relative to WT thrombin
[4] = molecular target: T3, L99A human recombinant thrombin (Homo sapiens, UniProt P00734, L459A); test: HPLC-based kinetic assay of FXIII; type: biochemical; settings: L99A thrombin relative to WT thrombin
[5] = molecular target: Y60aA human recombinant thrombin (Homo sapiens, UniProt P00734, Y410A); test: HPLC-based kinetic assay of FXIII; type: biochemical; settings: Y60aA thrombin relative to WT thrombin
[6] = molecular target: T1, E217A human recombinant thrombin; settings: E217A thrombin relative to WT thrombin; ref [37]; cited from earlier work
[7] = molecular target: T2, W215A human recombinant thrombin; settings: W215A thrombin relative to WT thrombin; ref [37]; cited from earlier work
[8] = molecular target: T3, L99A human recombinant thrombin; settings: ref [37], cited from earlier work

Substance | loss in kcat [1] [fold] | Km (in words) [2] | decrease in kcat [2] [fold] | decrease in kcat [3] [fold] | decrease in kcat/Km [3] [fold] | decrease in kcat [4] [fold] | increase in Km [5] [fold] | decrease in kcat [6] [fold] | increase in Km [6] | decrease in kcat/Km [7] [fold] | decrease in kcat ([8]; L99A thrombin relative to WT thrombin) [fold] | Km and kcat (in words) ([8]; L99A thrombin, relative to WT thrombin or across the V34X series)
Ac-TVELQGFVPRGVNL-NH2 [FXIII (28–41) V34F AP] | 2 | comparable to that of WT thrombin | 4 | 3 | 3 | 2 |  |  |  |  |  | 
Ac-TVELQGLVPRGVNL-amide (Ac-TVELQGLVPRGVNL-NH2) [FXIII (28–41) V34L AP] |  |  |  |  |  |  | 2 | ≤ 2 | 3–4 fold |  |  | 
Ac-TVELQGVVPRGVNL-NH2 [FXIII (28–41) V34 AP] |  |  | 3 |  |  |  | 2 | ≤ 2 | 3–4 fold | 4 | 3 | highest Km values of the IIa L99A series
Ac-TVELQGPVPRGVNL-NH2 [FXIII (28–41) V34P AP] |  |  | 1.3 | 2 |  |  |  |  |  |  |  | 
